Compound activity (PubChem)
A selection: hits, their analogues and other compounds. The true share with any hit is near 3.5%.
RGS4 inh = inhibitors of human RGS4. actives 0.45% (n = 310,000). P49798. HEK293 M3R/RGS4 inducible, Fluo-4 calcium flux; active compounds read high; triggered by carbachol at its EC20. B-score at 10 µM. AID 463165;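 active = B-score, a plate-corrected calcium signal, over three deviations above library mean, with baseline fluorescence within five deviations of library mean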;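 also: RGS4 expression induced by doxycycline in cells with stable M3 receptor; B-score is computed from the integrated fluorescence ratio over baseline after carbachol; higher B-score means a larger calcium signal and so more RGS4 inhibition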
Target sequence (P49798 whole entry, looked up): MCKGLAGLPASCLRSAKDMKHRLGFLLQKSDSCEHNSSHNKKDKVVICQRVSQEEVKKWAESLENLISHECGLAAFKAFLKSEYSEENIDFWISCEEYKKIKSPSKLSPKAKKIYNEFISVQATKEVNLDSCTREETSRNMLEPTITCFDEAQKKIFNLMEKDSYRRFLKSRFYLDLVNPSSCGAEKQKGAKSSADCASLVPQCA
RGS4 pot = potentiators or activators of RGS4; actives 0.92% (n = 310,000); B-score at 10 µM; HEK293 M3R/inducible RGS4, carbachol calcium flux Fluo4; active compounds read low;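 active = B-score of the integrated calcium signal more than 4 SD below the library mean, with starting fluorescence not abnormally high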;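 also: negative B-score means reduced calcium response which marks RGS4 activation or potentiation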
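Reagent: ECmax carbachol challenge; Test system: M3R-expressing HEK293 line, RGS4 induced by doxycycline; Schedule: overnight RGS4 induction, 30 min dye load 37 °C, 20 min compound RT; Detection: calcium dye Fluo4 fluorescence; Read-out: Agonist-evoked peak-minus-minimum fluorescence over baseline, integrated ratio, B score.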
MrgX1 allo act = human MrgX1 positive allosteric modulation, primary screen | actives 0.63% (n = 310,000) | Q96LB2 | B-score at 10 µM | MrgX1-HEK293, Fluo-4 calcium flux, FDSS; active compounds read high;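 active = plate-corrected calcium response at least 3 library SD above typical, normal starting fluorescence, not activating the receptor alone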;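 also: compound read alongside a low EC10 to EC30 dose of BAM8-22 agonist; peak minus trough fluorescence over baseline measured at the second addition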
Target sequence (Q96LB2 whole entry, looked up): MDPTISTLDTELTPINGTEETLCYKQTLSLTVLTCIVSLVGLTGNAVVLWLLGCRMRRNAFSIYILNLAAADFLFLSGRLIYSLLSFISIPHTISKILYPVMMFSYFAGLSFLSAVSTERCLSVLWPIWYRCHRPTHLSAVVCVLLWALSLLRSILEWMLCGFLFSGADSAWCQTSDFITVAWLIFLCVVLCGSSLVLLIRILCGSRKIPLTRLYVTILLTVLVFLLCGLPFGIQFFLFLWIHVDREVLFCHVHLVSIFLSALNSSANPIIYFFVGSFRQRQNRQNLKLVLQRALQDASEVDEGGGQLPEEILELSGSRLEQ
MrgX1 antag = blocks BAM8-22 activation of human MrgX1 receptor | Q96LB2 | MRGX1-HEK293 calcium flux, Fluo-4, BAM8-22 antagonism; active compounds read low | B-score at 10 µM | actives 1.3% (n = 310,000) | AID 588676;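 active = calcium-response B-score plate-corrected more than 3 library SD below zero, starting fluorescence within 5 deviations, no agonist response on first addition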;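 also: peak minus trough fluorescence over baseline after final BAM8-22 challenge near maximal dose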
MrgX1 agonist = activates human MrgX1 receptor signaling; Q96LB2; MrgX1-HEK293 cells, Fluo-4 calcium fluorescence, agonist mode; active compounds read high; B-score at 10 µM; actives 0.44% (n = 310,000); AID 588627;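 active = calcium response B-score plate-corrected fluorescence ratio at least 3 library SD, with starting fluorescence B-score inside 5 SD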
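Material – MrgX1-expressing HEK293 cells · Input – 15,000 cells seeded per well · Dosing – compound as first of three additions · Times – overnight seeding, then 1 h dark dye loading · Measured by – kinetic Fluo-4 NW fluorescence of intracellular calcium · Read-out – B-scored fluorescence response ratio · Benchmarks – positive and negative control wells on each plate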
* hit, by the source's call; i = inactive.

SMILES	RGS4 inh	RGS4 pot	MrgX1 allo act	MrgX1 antag	MrgX1 agonist
O/N=C(\c1ccccc1)c1nccc2ccccc12	i	i	i	i	i
NNC(=O)CNS(=O)(=O)c1ccc([N+](=O)[O-])cc1	i	i	i	i	i
CN(Cc1ccc(F)cc1)C(=O)C(Cc1ccccc1)NC(=O)c1ccccc1 (stereo unspecified)	i	i	i	i	i
COC(=O)c1ccccc1NC(=O)CCCn1nc([N+](=O)[O-])c(Br)c1C	i	i	i	i	i
CCOc1ccc(Nc2nc(NCC3CCCO3)c3ccccc3n2)cc1 (stereo unspecified)	i	-7.19*	i	-5.86*	i
C=CCn1c(CCCNC(=O)C(C)(C)C)nc2ccccc21	i	i	i	i	i
CCC(=O)Oc1ccc(C/C(=N\O)c2ccc(O)cc2O)o1	i	i	i	-4.6*	i
O=C(CC1C(=O)NCCN1Cc1cccc(C(F)(F)F)c1)NC1CCOCC1 (stereo unspecified)	i	i	i	i	i
COCCN1CCN(C(=O)c2cc(COc3cncc(Cl)c3)on2)CC1	i	i	i	i	i
COC(=O)C1CCCCN1C(=O)c1ccc2oc(Cc3ccccc3)nc2c1 (stereo unspecified)	i	i	i	-5.34*	i
Cc1c(NC(=O)Nc2ccc(F)cc2F)c(=O)n(-c2ccccc2)n1C	i	i	i	i	i
C=CCn1c(SCC(=O)NCC2CCCO2)nc2scc(-c3ccccc3)c2c1=O (stereo unspecified)	i	i	i	-5.15*	i
Cc1cccc([N+](=O)[O-])c1NC(=O)CN(Cc1ccccc1)Cc1ccccc1	i	-8.61*	i	i	i
NC(N)=N/N=C/c1ccc(Cl)c(Cl)c1	i	i	i	i	30.6*
C=CCn1c(C)cc(C(=O)CSc2nnc(Cc3ccccc3)o2)c1C	i	i	i	i	i
Cc1cc(NC(=O)CC2CCCC2)ccc1Br	i	i	i	i	i
CC(=O)c1cccc(S(=O)(=O)NC2CCSc3ccccc32)c1 (stereo unspecified)	i	i	i	i	i
CNc1c(NS(=O)(=O)c2ccc(Cl)s2)c(=O)oc2ccccc12	i	i	i	i	i
Cc1c(C)c2ccc(OCC(=O)N3CCN(C(=O)C4COc5ccccc5O4)CC3)cc2oc1=O (stereo unspecified)	i	-7.25*	i	i	i
COc1ccccc1NC(=O)Nc1ccc(CC#N)cc1	i	i	i	i	i
CC(C)=CCC12Oc3cc(O)ccc3C1(O)Oc1cc3c(c(O)c1C2=O)C=CC(C)(C)O3 (stereo unspecified)	i	-7.29*	i	i	i
O=[N+]([O-])c1ccc(/C([O-])=C(/C(=S)NCc2ccco2)[n+]2ccccc2)cc1	i	i	i	i	i
CC(C)C[C@H](NC(=O)c1[nH]cnc1C(=O)Nc1ccc(CNC(=O)OC(C)(C)C)cc1)C(=O)OC(C)(C)C	i	-7.04*	i	i	i
O=C(N/N=C/c1sc2ccccc2c1O)c1cccc2ccccc12	i	i	i	-4.83*	i
Cc1cc(C)n(CC(=O)N/N=C/c2cccs2)n1	i	i	i	-4.62*	i
SMILES	RGS4 inh	RGS4 pot	MrgX1 allo act	MrgX1 antag	MrgX1 agonist
c1coc(-c2nc(-c3ccco3)c(-c3ccco3)nc2-c2ccco2)c1	i	i	i	i	i
CC(=O)Nc1ccccc1NC(=O)c1ccccc1-c1ccccc1	i	i	i	i	i
CCCCCCCN1N=C(C)C(C(=O)c2ccccc2)C1=O (stereo unspecified)	i	i	i	i	i
CCOc1ccc(CSC(=N)N)cc1[N+](=O)[O-]	i	i	i	i	45.6*
COc1ccc(C2CC(C(F)(F)F)n3nc(CO)c(Cl)c3N2)cc1OC (stereo unspecified)	i	i	i	i	i
COc1ccc(OC)c(/C=N/NC(=O)c2ccc(N(C)S(=O)(=O)c3ccccc3)cc2)c1	i	i	7.05*	i	i
CN1CCN(CCC2Oc3cc([N+](=O)[O-])ccc3NC2=O)CC1 (stereo unspecified)	i	i	i	i	i
Cc1cccc(OCCOC(=O)CN2C(=O)NC3(CCCC3)C2=O)c1	i	i	i	i	i
CC(C)(C)C(=O)C(Cl)C(=O)Nc1ccccc1 (stereo unspecified)	45.2*	i	i	i	i
O=C(Nc1cccc(Cl)c1)c1cc(F)cc2c1OCOC2	i	i	i	i	i
COc1cccc(C=O)c1OCCCOc1cccc2cccnc12	i	i	i	i	33.3*
CCCOC(=O)C1=C(C)NC2=C(C(=O)CCC2)C1c1ccc(N(C)C)cc1 (stereo unspecified)	i	-7.19*	i	i	i
O=C(CN1C(=O)S/C(=C\C=C\c2ccccc2)C1=O)Nc1ccccc1C(=O)O	i	i	i	i	i
COc1ccc2c(Cl)c(C(=O)N/N=C3\CCCC(=O)C3)sc2c1	i	i	i	-7.42*	i
CC1(C)[C@@H](O)CC[C@]2(C)C3C(O)C=C4[C@H]5C[C@@](C)(C(=O)O)CC[C@]5(C)CC[C@]4(C)[C@]3(C)CC[C@@H]12 (stereo partly specified)	i	i	i	i	28.8*
CC(=O)Nc1sc2c(c1C(c1ccccc1Cl)N1CCN(CCO)CC1)CCCC2 (stereo unspecified)	i	-7.51*	i	i	i
CC/C(=N\NC(=O)c1ccncc1)C12CC3CC(CC(C3)C1)C2	i	i	i	i	i
O=[N+]([O-])c1ccc(-n2nncc2-c2ccc(Cl)cc2)cc1	i	i	i	-4.87*	i
COc1ccc(C(=O)NN2CCCCC2)cc1OC	i	i	i	-4.97*	i
Cc1nc2c(C)cccc2c2c1CCS2	i	i	i	i	i
Cc1ccc(NC(=O)CC2Oc3ccc(C)cc3NC2=O)c(C)c1 (stereo unspecified)	i	i	i	i	i
CC1(C)CC(=O)C/C(=N/NC(=O)COc2ccc3ccccc3c2Br)C1	i	i	i	-8*	i
